In PMC2635340 (Neuropharmacology, 2008):
Counter-ions that a name gives are not always drawn.

Columns and labels:
[1] = molecular target: 5-HT1A and 5-HT2A receptors (Homo sapiens, UniProt P28223); assay type: cell-based; conditions: 50 nM, 2 hours exposure before TCB-2 alone or TCB-2 and Xaliproden HCl
[2] = molecular target: 5-HT2AR (Homo sapiens, UniProt P28223); assay: ERK1/2 activation; assay type: cell-based
[3] = molecular target: T1, 5-HT1AR (Homo sapiens, UniProt P08908); assay: ERK1/2 activation; assay type: cell-based
T1 sequence (P08908 1-422): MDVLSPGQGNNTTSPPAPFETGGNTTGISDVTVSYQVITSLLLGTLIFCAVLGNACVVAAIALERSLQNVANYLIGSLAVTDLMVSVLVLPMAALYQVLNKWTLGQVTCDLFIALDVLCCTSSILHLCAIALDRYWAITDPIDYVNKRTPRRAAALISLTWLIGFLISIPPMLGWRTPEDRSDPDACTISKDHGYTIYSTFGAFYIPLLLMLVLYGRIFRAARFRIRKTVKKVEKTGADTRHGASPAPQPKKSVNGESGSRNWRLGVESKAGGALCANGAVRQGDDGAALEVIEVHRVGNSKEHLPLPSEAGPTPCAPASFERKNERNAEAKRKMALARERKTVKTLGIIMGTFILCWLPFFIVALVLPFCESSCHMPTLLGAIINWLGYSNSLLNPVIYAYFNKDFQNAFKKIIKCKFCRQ
Method in brief: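 HEK293 cells stably expressing human 5-HT1AR (clonal, selected with G418 or hygromycin) were kept in 100 μg/ml selection antibiotic and then serum-starved in serum-free DMEM for at least 24 h. Agonist (10−10–10−4 M) was applied for 5 min; selected concentrations ran 5 min–1 h. Lysates (equal protein) were resolved by 10% SDS-PAGE. Parallel blots were probed for phospho-ERK1/2 and total ERK1/2, read by ECL densitometry with background subtracted. Serum was the positive control.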

[4] = molecular target: T2, human 5-HT1A receptors (Homo sapiens, UniProt P08908); assay: Saturation isotherm radioligand binding, 5-HT1A receptor; conditions: membranes, geometric mean ± SD, n = 3
T2 sequence (P08908 1-422): T1 sequence (P08908 1-422)
Method in brief: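 HEK293 membranes (5-HT1AR alone or with 5-HT2AR) were prepared by EDTA detachment, hypotonic lysis (5 mM Tris/MgCl2, pH 7.4) and 35,000g spins. They were incubated with [3H]MPPF in 50 mM Tris, pH 7.4, at 25 °C for 1.5 h, with excess NAN-190 defining nonspecific binding. Bound ligand was collected on PEI-treated GF/C filters and counted. Triplicate points; Kd and Bmax came from saturation isotherms, three experiments.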

[5] = molecular target: human 5-HT2A receptors (Homo sapiens, UniProt P28223); assay: Saturation isotherm radioligand binding, 5-HT2A receptor; conditions: membranes, geometric mean ± SD, n = 3
Method in brief: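 HEK293 membranes (5-HT2AR alone or with 5-HT1AR) were prepared by EDTA detachment, hypotonic lysis and 35,000g centrifugation. Saturation binding used [3H]MSP (0.3–10 nM) in 50 mM Tris, pH 7.4, for 1.5 h at 25 °C, with excess mianserin defining nonspecific binding. Samples were filtered on PEI-treated GF/C filters and counted by scintillation, with protein measured by BCA. Triplicate points; Kd and Bmax were fitted from isotherms, geometric mean of three experiments.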

[6] = HEK293 cell line 5-HT1A+2AR co-expressing

Sequence of human 5-HT2A receptors (P28223 whole entry): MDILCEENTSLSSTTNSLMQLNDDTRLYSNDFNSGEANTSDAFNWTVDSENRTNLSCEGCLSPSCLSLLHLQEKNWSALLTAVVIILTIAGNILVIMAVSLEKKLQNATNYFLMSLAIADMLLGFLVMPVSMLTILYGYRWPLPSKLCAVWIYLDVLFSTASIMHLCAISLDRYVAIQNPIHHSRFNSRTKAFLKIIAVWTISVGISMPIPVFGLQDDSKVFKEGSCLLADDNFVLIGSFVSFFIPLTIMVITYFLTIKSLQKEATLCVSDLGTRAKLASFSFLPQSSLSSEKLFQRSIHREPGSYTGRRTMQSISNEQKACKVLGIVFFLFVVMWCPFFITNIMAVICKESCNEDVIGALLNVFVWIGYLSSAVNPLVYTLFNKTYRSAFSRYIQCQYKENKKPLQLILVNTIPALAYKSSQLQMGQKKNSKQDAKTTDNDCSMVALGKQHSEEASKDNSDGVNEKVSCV
Sequence of 5-HT2AR (P28223 whole entry): as above
Sequence of 5-HT1A and 5-HT2A receptors (P28223 whole entry): as above

O=C(c1ccc(F)cc1)C1CCN(CCn2c(=O)[nH]c3ccccc3c2=O)CC1 [Ketanserin]
Effect on agonist-induced ERK response [1]: switched it from sustained to transient
Fraction of initial ERK activation observed ([2]; 50 nM Ketanserin present, 5-HT2AR clone): about half

FC(F)(F)c1cccc(C2=CCN(CCc3ccc4ccccc4c3)CC2)c1 [Xaliproden HCl, Xaliproden hydrochloride]
Time-course pattern of ERK1/2 activation ([3]; 5-HT1AR agonist, HEK293 cells): transient activation
Minimal concentration required to obtain observed ERK activation ([3]; 5-HT1AR cells, dose-response, 5 min): 100 nM

COc1ccccc1N1CCN(CCN(C(=O)c2ccc(F)cc2)c2ccccn2)CC1 [[3H] MPPF, 4-(2′-Methoxy)-phenyl-1-[2′-(N-2″-pyridinyl)-p-fluorobenzamido]ethyl-piperazine]
Bmax [4, 6]: 8.37 ± 4.14 pmol/mg
Kd [4, 6]: 0.167 ± 0.013 nM
Bmax ([4]; HEK293 cell line 5-HT1AR only): 3.07 ± 1.67 pmol/mg
Kd ([4]; HEK293 cell line 5-HT1AR only): 0.267 ± 0.036 nM

CN1CN(c2ccccc2)C2(CCN(CCCC(=O)c3ccc(F)cc3)CC2)C1=O [[3H] MSP, [^3H]methylspiperone]
Bmax [5, 6]: 7.00 ± 1.05 pmol/mg
Kd [5, 6]: 0.725 ± 0.199 nM
Bmax ([5]; HEK293 cell line 5-HT2AR only): 4.17 ± 2.28 pmol/mg
Kd ([5]; HEK293 cell line 5-HT2AR only): 0.246 ± 0.042 nM

CC(N)Cc1c[nH]c2ccc(O)cc12 (stereo not drawn) [α-methyl-5-HT]
Time-course pattern of ERK activation ([2]; 10μM, HEK293-h5-HT2A): sustained ERK activation
